Columns and labels:
Type in all cases: functional
Rattus norvegicus [1] = assay: Ex vivo percent inhibition against serum TXB2 production after 2 hr at dose 10 mg/kg by oral administration in rat
Rattus norvegicus [2] = assay: Ex vivo percent inhibition against serum TXB2 production after 24 hr r at dose 1 mg/kg by oral administration in rat
Outline: (§1)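 Male Sprague–Dawley rats, 7–8 weeks old, dosed orally. Controls got vehicle alone (2 mL/kg water with a little gum arabic). At 24 h, 1 mL blood was drawn from the abdominal aorta under pentobarbital anesthesia (50 mg/kg ip) and clotted 90 min at 25 °C. Serum TXB2 was measured by radioimmunoassay. % inhibition = [1 − (B/A)] × 100 versus untreated rats.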

Rattus norvegicus [3] = assay: Ex vivo percent inhibition against serum TXB2 production after 24 hr r at dose 10 mg/kg by oral administration in rat; outline: as §1

In the case of `O=C(O)CCCC/C=C(\c1ccccc1)c1ccc[n+]([O-])c1`, the inhibition in vivo at 10 mg/kg (Rattus norvegicus [1]) is reported as 85%.

`NC(=O)CCCC/C=C(\c1ccccc1)c1cccnc1` gave an inhibition in vivo at 10 mg/kg (Rattus norvegicus [1]) of 93%.

Compound `O=C(O)CCCCC/C=C(\c1ccccc1)c1cccnc1` has an inhibition in vivo at 1 mg/kg (Rattus norvegicus [2]) of 24%.

`COC(=O)CCCC/C=C(\c1ccccc1)c1cccnc1` showed an inhibition in vivo at 10 mg/kg (Rattus norvegicus [1]) of 92%.

In the case of `CC(C)(CCC/C=C(\c1ccccc1)c1cccnc1)C(=O)O`, the inhibition in vivo at 1 mg/kg (Rattus norvegicus [2]) is reported as 14%.

In the case of `OCCCCC/C=C(\c1ccccc1)c1cccnc1`, the inhibition in vivo at 10 mg/kg (Rattus norvegicus [1]) is reported as 92%.

With `O=C(O)CCCCCC/C=C(\c1ccccc1)c1cccnc1` the inhibition in vivo at 1 mg/kg (Rattus norvegicus [2]) was 17%.

For `CC(C)CSC(CCC/C=C(\c1ccccc1)c1cccnc1)C(=O)O` (stereo unspecified), the inhibition in vivo at 1 mg/kg (Rattus norvegicus [2]) was 8%.

`CCOC(=O)CCCC/C=C(\c1ccccc1)c1cccnc1` showed an inhibition in vivo at 10 mg/kg (Rattus norvegicus [1]) of 90% and an inhibition in vivo at 1 mg/kg (Rattus norvegicus [2]) of 35%.

For `CC(C)(CCC/C=C(/c1cccnc1)c1cccs1)C(=O)O`, the inhibition in vivo at 1 mg/kg (Rattus norvegicus [2]) was 17%.

With `O=C(O)CCCCCCCC/C=C(\c1ccccc1)c1cccnc1` the inhibition in vivo at 10 mg/kg (Rattus norvegicus [1]) was 92% and the inhibition in vivo at 1 mg/kg (Rattus norvegicus [2]) was 10%.

Work on `CC(C)(O)C(CCC/C=C(\c1ccccc1)c1cccnc1)C(=O)O` (stereo unspecified) yielded an inhibition in vivo at 1 mg/kg (Rattus norvegicus [2]) of 37%.

Compound `O=C(O)CCCC/C=C(\c1ccccc1)c1cccnc1` [(E)-ISBOGREL] has an inhibition in vivo at 10 mg/kg (Rattus norvegicus [3]) of 90% and an inhibition in vivo at 1 mg/kg (Rattus norvegicus [2]) of 53%.
